Experimental data as given in ChEMBL document CHEMBL4330103, “Design, synthesis, and bioactivity evaluation of novel Bcl-2/HDAC dual-target inhibitors for the treatment of multiple myeloma” (Bioorg Med Chem Lett, 2019).
Activity calls are given as the source filed them. The rule behind the calls is not given here.

What was measured:
[1] = molecular target: T1, Protein deacetylase HDAC6 (Homo sapiens, UniProt Q9UBN7); experiment: Inhibition of full length recombinant human N-terminal GST-tagged HDAC6 expressed in baculovirus infected sf9 cells preincubated for 5 mins followed by biotinylated H3K9-Ac substrate addition and measured after 60 mins by HTRF assay
T1 sequence (Q9UBN7 whole entry): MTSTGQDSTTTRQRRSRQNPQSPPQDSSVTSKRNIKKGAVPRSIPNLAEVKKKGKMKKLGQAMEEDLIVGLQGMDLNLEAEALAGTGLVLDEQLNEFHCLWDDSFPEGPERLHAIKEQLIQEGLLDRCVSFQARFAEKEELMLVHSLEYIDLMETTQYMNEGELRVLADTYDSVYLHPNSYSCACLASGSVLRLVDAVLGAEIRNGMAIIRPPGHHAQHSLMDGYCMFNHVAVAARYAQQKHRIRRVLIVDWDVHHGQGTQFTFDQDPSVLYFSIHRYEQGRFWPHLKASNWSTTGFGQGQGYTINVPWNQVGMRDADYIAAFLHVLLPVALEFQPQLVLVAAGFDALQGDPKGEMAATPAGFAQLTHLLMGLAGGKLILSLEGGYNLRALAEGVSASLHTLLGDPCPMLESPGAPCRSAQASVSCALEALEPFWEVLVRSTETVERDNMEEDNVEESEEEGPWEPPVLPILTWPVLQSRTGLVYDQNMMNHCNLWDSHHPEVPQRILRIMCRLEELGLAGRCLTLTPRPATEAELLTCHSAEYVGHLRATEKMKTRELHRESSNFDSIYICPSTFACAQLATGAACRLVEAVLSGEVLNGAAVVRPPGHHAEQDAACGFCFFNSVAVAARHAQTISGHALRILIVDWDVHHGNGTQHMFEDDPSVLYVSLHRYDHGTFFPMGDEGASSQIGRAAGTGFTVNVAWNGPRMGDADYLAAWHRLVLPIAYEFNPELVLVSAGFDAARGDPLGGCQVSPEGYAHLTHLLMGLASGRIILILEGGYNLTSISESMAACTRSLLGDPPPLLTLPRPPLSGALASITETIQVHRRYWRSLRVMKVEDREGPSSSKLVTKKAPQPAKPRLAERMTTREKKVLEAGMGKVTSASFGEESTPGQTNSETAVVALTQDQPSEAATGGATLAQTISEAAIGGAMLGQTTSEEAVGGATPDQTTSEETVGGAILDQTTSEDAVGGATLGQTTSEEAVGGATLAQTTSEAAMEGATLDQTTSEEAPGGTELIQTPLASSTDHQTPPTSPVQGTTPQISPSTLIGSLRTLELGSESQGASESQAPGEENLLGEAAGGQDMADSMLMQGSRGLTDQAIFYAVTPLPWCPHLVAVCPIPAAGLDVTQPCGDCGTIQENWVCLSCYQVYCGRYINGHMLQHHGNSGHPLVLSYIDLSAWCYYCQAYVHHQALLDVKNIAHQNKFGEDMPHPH

Histone deacetylase 1 [2] = molecular target: T2, Histone deacetylase 1 (Homo sapiens, UniProt Q13547); experiment: Inhibition of full length recombinant human C-terminal FLAG-tagged HDAC1 expressed in sf9 cells preincubated for 5 mins followed by biotinylated H3K9-Ac substrate addition and measured after 60 mins by HTRF assay
T2 sequence (Q13547 whole entry): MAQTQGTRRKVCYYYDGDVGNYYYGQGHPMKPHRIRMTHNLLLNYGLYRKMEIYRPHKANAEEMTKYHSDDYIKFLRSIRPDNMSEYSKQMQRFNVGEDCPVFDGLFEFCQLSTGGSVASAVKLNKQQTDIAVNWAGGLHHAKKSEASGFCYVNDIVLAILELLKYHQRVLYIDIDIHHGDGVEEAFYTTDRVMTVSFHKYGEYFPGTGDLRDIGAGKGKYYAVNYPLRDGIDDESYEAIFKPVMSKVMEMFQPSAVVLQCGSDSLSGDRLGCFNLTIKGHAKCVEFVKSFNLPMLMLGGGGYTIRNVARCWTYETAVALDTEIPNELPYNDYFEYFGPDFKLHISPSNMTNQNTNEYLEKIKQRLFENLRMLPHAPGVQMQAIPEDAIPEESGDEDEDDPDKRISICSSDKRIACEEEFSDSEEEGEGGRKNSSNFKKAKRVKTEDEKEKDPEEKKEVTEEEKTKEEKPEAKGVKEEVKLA

[3] = molecular target: T3, Protein deacetylase HDAC6 (Homo sapiens) (UniProt Q9UBN7); experiment: Inhibition of HDAC6 in human RPMI8226 cells assessed as increase in acetylated-tubulin level at 10 uM after 24 hrs by Western blot analysis; type: cell-based
T3 sequence (whole entry): T1 sequence (Q9UBN7 whole entry)
Method in brief: (§1)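 RPMI-8226 cells exposed to compound at 10 μM for 24 h. Acetylated histone H3 and acetylated tubulin were then detected by immunoblot with specific antibodies.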

[4] = molecular target: Apoptosis regulator Bcl-2 (Homo sapiens, UniProt P10415); experiment: Inhibition of FAM-Bid peptide binding to Bcl2 (unknown origin) by fluorescence polarization assay
Chain of Apoptosis regulator Bcl-2 (P10415 whole entry): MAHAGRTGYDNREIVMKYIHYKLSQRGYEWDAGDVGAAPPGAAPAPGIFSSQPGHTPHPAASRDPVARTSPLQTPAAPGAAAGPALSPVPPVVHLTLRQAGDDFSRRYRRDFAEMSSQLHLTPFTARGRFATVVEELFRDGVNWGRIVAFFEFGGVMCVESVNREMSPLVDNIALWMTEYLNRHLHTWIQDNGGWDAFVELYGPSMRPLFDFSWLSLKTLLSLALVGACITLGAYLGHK

Homo sapiens = species on record: Homo sapiens; experiment: Selectivity index, ratio of IC50 for full length recombinant human C-terminal FLAG-tagged HDAC1 expressed in sf9 cells to IC50 for full length recombinant human N-terminal GST-tagged HDAC6 expressed in baculovirus infected sf9 cells
RPMI-8226 = experiment: cells; type: functional, cell-based; settings: Homo sapiens, RPMI-8226, 72 h
U-266 = experiment: cells; type: functional, cell-based; settings: Homo sapiens, U-266, 72 h
Histone deacetylase 1 [5] = molecular target: T2, Histone deacetylase 1; experiment: Inhibition of HDAC1 in human RPMI8226 cells assessed as increase in acetylated-H3 level at 10 uM after 24 hrs by Western blot analysis; type: cell-based; method in brief: as §1

CC1(C)CCC(CN2CCN(c3ccc(C(=O)NS(=O)(=O)c4ccc(NCCCCCCCC(=O)NO)c([N+](=O)[O-])c4)c(Oc4cnc5[nH]ccc5c4)c3)CC2)=C(c2ccc(Cl)cc2)C1
IC50 [1]: 19 nM | IC50 (Histone deacetylase 1 [2]): 281 nM | inhibition [3]: Active | IC50 [4]: 250 nM | Ratio IC50 (Homo sapiens): > 10 | IC50 (RPMI-8226): 200 nM | IC50 (U-266): 8700 nM | inhibition (Histone deacetylase 1 [5]): Active

O=C(CCCCCCNC(=O)c1cnc(N(c2ccccc2)c2ccccc2)nc1)NO [RICOLINOSTAT]
IC50 (RPMI-8226): 11000 nM | IC50 (U-266): 21200 nM

CC1(C)CCC(CN2CCN(c3ccc(C(=O)NS(=O)(=O)c4ccc(NCCCC(=O)NO)c([N+](=O)[O-])c4)c(Oc4cnc5[nH]ccc5c4)c3)CC2)=C(c2ccc(Cl)cc2)C1
IC50 [1]: > 1000 nM | IC50 (Histone deacetylase 1 [2]): > 1000 nM

CC1(C)CCC(CN2CCN(c3ccc(C(=O)NS(=O)(=O)c4ccc(NCC5CCOCC5)c([N+](=O)[O-])c4)c(Oc4cnc5[nH]ccc5c4)c3)CC2)=C(c2ccc(Cl)cc2)C1 [VENETOCLAX]
IC50 (RPMI-8226): 2700 nM | IC50 (U-266): 94000 nM

CC1(C)CCC(CN2CCN(c3ccc(C(=O)NS(=O)(=O)c4ccc(NCCCCC(=O)NO)c([N+](=O)[O-])c4)c(Oc4cnc5[nH]ccc5c4)c3)CC2)=C(c2ccc(Cl)cc2)C1
IC50 [1]: > 1000 nM | IC50 (Histone deacetylase 1 [2]): > 1000 nM

CC1(C)CCC(CN2CCN(c3ccc(C(=O)NS(=O)(=O)c4ccc(NCC(=O)NO)c([N+](=O)[O-])c4)c(Oc4cnc5[nH]ccc5c4)c3)CC2)=C(c2ccc(Cl)cc2)C1
IC50 [1]: > 1000 nM | IC50 (Histone deacetylase 1 [2]): > 1000 nM

CC1(C)CCC(CN2CCN(c3ccc(C(=O)NS(=O)(=O)c4ccc(NCCC(=O)NO)c([N+](=O)[O-])c4)c(Oc4cnc5[nH]ccc5c4)c3)CC2)=C(c2ccc(Cl)cc2)C1
IC50 [1]: > 1000 nM | IC50 (Histone deacetylase 1 [2]): > 1000 nM

CC1(C)CCC(CN2CCN(c3ccc(C(=O)NS(=O)(=O)c4ccc(NCCCCCCC(=O)NO)c([N+](=O)[O-])c4)c(Oc4cnc5[nH]ccc5c4)c3)CC2)=C(c2ccc(Cl)cc2)C1
IC50 [1]: 28 nM | IC50 (Histone deacetylase 1 [2]): 665 nM | inhibition [3]: Active | IC50 [4]: 240 nM | Ratio IC50 (Homo sapiens): > 10 | IC50 (RPMI-8226): 300 nM | IC50 (U-266): 9800 nM

CC1(C)CCC(CN2CCN(c3ccc(C(=O)NS(=O)(=O)c4ccc(NCCCCCC(=O)NO)c([N+](=O)[O-])c4)c(Oc4cnc5[nH]ccc5c4)c3)CC2)=C(c2ccc(Cl)cc2)C1
IC50 [1]: 28 nM | IC50 (Histone deacetylase 1 [2]): 847 nM | inhibition [3]: Active | IC50 [4]: 230 nM | Ratio IC50 (Homo sapiens): > 10 | IC50 (RPMI-8226): 300 nM | IC50 (U-266): 27100 nM
